Assay outcomes (PubChem)
Rows were chosen to be rich in hits. Some 1.5% of all compounds tested hit in one or more screens of this group.
CCR6 antagonist: antagonists of human CCR6 receptor; AID 493098; inhibition, % at 20 µM; CHO-K1 CCR6 PathHunter beta-arrestin, luminescence, CCL20-stimulated; 340,000 compounds, 0.49% hits; P51684;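 active means compounds whose inhibition of the agonist-driven luminescence signal at 20 µM reaches about 50%, limit read from the data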;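 further: cells stimulated with CCL20 at 14 nM final; plate controls were DMSO with CCL20 for no effect and DMSO without agonist for full effect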
APJ antag: APJ receptor antagonism | P35414 | CHO-K1 APJ beta-arrestin complementation, luminescence | inhibition, % at 20 µM | 330,000 compounds, 0.32% hits;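 active means inhibition above about 40% at 20 µM, limit read from the data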;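 further: cells challenged with 10 nM apelin-13 agonist together with compound; plate controls were apelin-13 plus DMSO wells for no effect and DMSO wells lacking apelin-13 for full effect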
Target sequence (P35414 whole entry, looked up): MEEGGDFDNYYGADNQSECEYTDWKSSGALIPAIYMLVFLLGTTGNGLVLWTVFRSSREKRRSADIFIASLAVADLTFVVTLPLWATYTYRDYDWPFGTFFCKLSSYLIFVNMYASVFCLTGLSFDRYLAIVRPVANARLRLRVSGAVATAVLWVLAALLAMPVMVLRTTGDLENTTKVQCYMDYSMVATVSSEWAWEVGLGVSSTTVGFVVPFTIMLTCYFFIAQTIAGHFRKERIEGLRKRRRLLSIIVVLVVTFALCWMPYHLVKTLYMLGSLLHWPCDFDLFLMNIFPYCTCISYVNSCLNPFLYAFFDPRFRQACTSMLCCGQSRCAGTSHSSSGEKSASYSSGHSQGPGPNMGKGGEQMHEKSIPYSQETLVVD
EBI2 antag: antagonists of human EBI2 receptor; EBI2 beta-arrestin recruitment, luminescence, 7a,25-OHC stimulated; 360,000 compounds, 0.81% hits; inhibition, % at 5 µM; in the data active means inhibition above about 38%;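 further: enzyme fragment complementation signal reports receptor beta-arrestin coupling in cells; 0% = agonist plus DMSO wells and 100% = wells without agonist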
APJ agonist: activates the human apelin receptor APJ. CHO-K1 APJ PathHunter beta-arrestin, luminescence; 0% DMSO wells, 100% apelin. activation, % at 20 µM. 330,000 compounds, 0.11% hits. AID 2520;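 active means activation more than six SD over the plate average, tested at 20 µM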;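 further: 0% = DMSO alone and 100% = apelin-13 at 10 nM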
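Assay system: CHO-K1 cells stably expressing ProLink-tagged human APJ and arrestin–beta-gal acceptor. Compound dosing: 20 µM single point, 1% DMSO. Times: 16-18 h seeding, 90 min dark compound exposure, 60 min detection. Detection: beta-gal luminescence. Evaluation: APJ–arrestin association signal. Controls: negative DMSO alone, positive Apelin-13 at 10 nM.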
CXCR6 inh: inhibitors of human CXCR6 receptor. O00574. 360,000 compounds, 0.36% hits. inhibition, % at 20 µM. CHO-K1 PathHunter CXCR6 beta-arrestin, luminescence; in the data active means inhibition above about 34%, passing the limit was not always enough;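 further: antagonist mode with CXCL16 agonist at 10 nM final; 0% = 10 nM CXCL16 with DMSO and 100% = unstimulated wells without agonist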
An asterisk follows results filed as active; / = no result given.

SMILES | CCR6 antagonist | APJ antag | EBI2 antag | APJ agonist | CXCR6 inh
Cc1ccc(C(=O)N2CCN(S(=O)(=O)c3ccc(C)cc3)CC2)cc1 | 16 | -3 | 5 | -1 | -3
Cc1ccc(C2=CC(=O)C[C@H](c3ccc(Cl)cc3)C2)cc1 | 24 | -8 | 74* | -5 | -3
CCOC(=O)c1c(SCCN2CCCCC2)n(-c2ccccc2)c(=S)n(-c2ccccc2)c1=O | 99* | / | 9 | / | 86*
COC1=C(Br)C(=O)c2nc(C)ccc2C1=O | / | / | -21 | / | 44*
O=C(Oc1ccc(C(=S)N2CCOCC2)cc1Br)c1cc(Cl)ccc1Cl | 37 | 2 | 54* | -5 | 8
CCCNC(=O)COc1ncnc2sc(C)c(C)c12 | -2 | 10 | -11 | -4 | -10
CN1CCN(C(=O)c2ccc(CN(c3ccccc3)S(=O)(=O)c3ccccc3)cc2)CC1 | 7 | 7 | 2 | -3 | 7
O=C(O)c1cccc(CN2C(=O)S/C(=C/c3ccccc3[N+](=O)[O-])C2=O)c1 | 4 | -13 | -7 | 6 | 1
COc1ccc(-n2nc(C(=O)c3cccs3)cc(-c3nc4ccccc4[nH]3)c2=N)cc1 | -11 | 13 | 53* | -8 | 10
Cc1ccc2cccc(OCC(=O)Nc3ccc4c(c3)OCO4)c2n1 | 1 | 10 | -2 | 0 | 7
CCOC(=O)C1=NNC(C(=O)c2ccc(Cl)cc2)C1c1ccc(OC)cc1 (stereo not drawn) | 48 | 65* | 12 | -13 | 18
CCCOC(=O)C1=C(C)NC2=C(C(=O)CCC2)C1c1cccs1 (stereo not drawn) | 2 | -3 | 2 | -3 | 2
CC(=O)O[C@H]1C(=O)[C@]2(C)[C@H]([C@H](OC(=O)c3ccccc3)[C@]3(O)C[C@H](OC(=O)[C@H](O)[C@@H](NC(=O)c4ccccc4)c4ccccc4)C(C)=C1C3(C)C)[C@]1(OC(C)=O)CO[C@@H]1C[C@@H]2O | 2 | -16 | 3 | 5 | -4
O=[N+]([O-])c1ccc2c(c1Nc1ccccc1)=NC1(CCCCC1)N=2 | -7 | 4 | 66* | 6 | 12
COc1ccc(Cl)c2c1[nH]c1nc(SCc3ccccn3)nnc12 | 22 | -4 | 2 | -2 | 10
Nc1[nH]n2c(=O)cc(-c3ccccc3)nc2c1N=Nc1ccccc1 | 51* | 37 | 7 | -5 | 26
O=C(O)CCCN1C(=O)/C(=C\c2ccc(-c3nc4ccccc4s3)o2)SC1=S | 24 | 11 | 31 | -6 | 43*
COc1ccc(/C=N/n2cnnc2)cc1Cn1nc(C)c([N+](=O)[O-])c1C | -6 | 15 | 4 | -1 | 8
COC(=O)c1sc(-c2ccccc2)cc1NC(=O)C1CC1 | 6 | 0 | 9 | -3 | 1
CSC1=C(C#N)C(c2ccccc2)C(C(C)=O)=C(C)N1 (stereo not drawn) | 7 | -4 | 11 | -3 | -12
N/C(Cc1ccc(Cl)cc1)=N\OC(=O)c1cccc2ccccc12 | -2 | -36 | 52* | 17 | -14
Cc1cc(C)n2nc(SC(C)C(=O)NCc3ccco3)nc2n1 (stereo not drawn) | -2 | 11 | 0 | 2 | -5
Cn1c(=O)c([N+](=O)[O-])c(Cl)c2ccccc21 | 101* | / | 16 | / | 88*
COc1cc(-c2cc(-c3ccc(F)cc3)nc(N)c2C#N)ccc1O | -5 | -4 | 36 | -1 | -5
CC1CCN(c2nc3c(c(=O)[nH]c(=O)n3C)n2CC(C)CSc2nnnn2-c2ccccc2)CC1 (stereo not drawn) | 10 | -23 | 13 | 0 | -1
SMILES | CCR6 antagonist | APJ antag | EBI2 antag | APJ agonist | CXCR6 inh
CC(NC(=O)Cn1ncc(Cl)c(Cl)c1=O)C12CC3CC(CC(C3)C1)C2 (stereo not drawn) | 33 | / | 63* | / | 32
COc1ccc(S(=O)(=O)N2CCOCC2)cc1NC(=O)[C@@H]1CCCN1C(=O)c1cccs1 | 96* | 2 | -7 | -2 | 1
Nc1ncc(-c2ccccc2)c(-c2ccc(OCc3ccccc3)cc2O)n1 | 3 | -12 | 20 | -1 | 2
CC(C)CN1CCC(C(=O)NC(c2ccc(F)cc2)c2ccc3ccccc3n2)CC1 (stereo not drawn) | / | / | 0 | / | 12
N#C/C(=C/c1ccc(-c2cccc([N+](=O)[O-])c2)o1)C(=O)Nc1nc(-c2cccs2)cs1 | 69* | / | 7 | / | 22
O=C(NNC(=S)Nc1ccc(F)cc1)c1cccc([N+](=O)[O-])c1 | -5 | 16 | 8 | 2 | -2
O=C(N/N=C/c1cc([N+](=O)[O-])ccc1O)C12CC3CC(CC(C3)C1)C2 | 71* | 31 | 79* | -10 | 40
Cc1nc(NNC(=O)c2ccc([N+](=O)[O-])cc2)cc(-c2ccccc2)n1 | 58* | -9 | 2 | 0 | 29
Cc1ccc(Nc2nc(-c3c(C)nc4ccccn34)cs2)cc1 | -12 | 0 | 65* | -1 | -8
O=C1C=C(c2ccc(O)cc2)C[C@@H](c2ccc(Cl)cc2)C1 | 21 | -6 | 15 | -3 | -10
COCCSc1nc2c(c(=O)[nH]c(=O)n2C)n1Cc1cccc(C)c1 | 9 | 15 | -8 | 0 | -3
CCOC(=S)SCC(=O)Nc1nc(-c2ccc(Br)cc2)cs1 | -25 | 18 | 69* | -3 | 2
COc1ccccc1N=NNc1ccc(S(=O)(=O)NC(C)=O)cc1 | / | / | -6 | / | -4
CCC(CC)C(=O)N(C)c1c(C)nc2c(OCc3ccccc3C)cccn12 | / | / | -1 | / | 1
O=C(O)CC1S/C(=N/N=C/c2ccc(-c3ccc(Cl)c([N+](=O)[O-])c3)o2)NC1=O (stereo not drawn) | 58* | 10 | 1 | -5 | 15
COc1cc(NC(=O)COC(=O)CC(NC(C)=O)c2ccccc2)cc(OC)c1 (stereo not drawn) | 15 | 10 | 0 | 2 | 7
Cc1ccc(S(=O)(=O)N2CCN(C(=O)CCC(=O)NCc3ccc(F)cc3)CC2)cc1 | -5 | 4 | -18 | -1 | -7
C[C@H]1CN([C@@H](C)CO)S(=O)(=O)c2ccc(Br)cc2O[C@H]1CN(C)C(=O)Cc1ccccc1 | / | / | 1 | / | 0
CCC(=O)NC1=C(Cl)C(=O)C(NC(=O)CC)=C(Cl)C1=O | / | -26 | -16 | 6 | 84*
CCOC(=O)N=Nc1c2ccccc2c2nc3no[nH]c3nc12 | 46 | 13 | -5 | -4 | 36*
CC(NC(=O)/C(C#N)=C/c1ccc(Cl)c([N+](=O)[O-])c1)c1ccccc1 (stereo not drawn) | 93* | 9 | / | 9 | /
CCOC(=O)C(C)Sc1cnccn1 (stereo not drawn) | 8 | 15 | -5 | -2 | 7
O=C(c1cc(-c2ccco2)on1)N1CCN(C(c2ccccc2)c2ccccc2)CC1 | 18 | 20 | 91* | -5 | 17
O=C(N/N=C/c1ccc(O)c([N+](=O)[O-])c1)C(O)(c1ccccc1)c1ccccc1 | 17 | 28 | 3 | -6 | 14
COc1ccc2cc(C(=O)/C=C/c3cc(OC)c(O)c(OC)c3)ccc2c1 | 29 | 1 | 30 | 0 | 16
O=C1N[C@H](Cc2ccccc2)COC(=O)[C@H](Cc2ccc(F)cc2)CC/C=C/C[C@H]1CC(=O)N(CCO)Cc1ccccc1 | 30 | 14 | -9 | -4 | 41*
Oc1ccc(N=Nc2ccc3c(c2)OCO3)c2ccccc12 | / | 58* | / | -12 | /
CN1CCN(C(=O)c2ccc(Cl)cc2)CC1 | 4 | -6 | -1 | 0 | 4
